Test results from ChEMBL document CHEMBL2040734, “Benzothiazoles: search for anticancer agents” (2012).

Key:
Type in all cases: functional
CAKI-1 = test: Cytotoxicity against human Caki1 cells assessed as cell growth at 100 uM after 48 hrs by sulforhodamine B assay; conditions: CAKI-1, 48 h, read-out: Activity
Outline: (§1)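 NCI-60 five-dose screen. Cells were grown in RPMI 1640 with 5% FBS and 2 mM L-glutamine and preincubated 24 h. Compound (DMSO stock) was tested at 0.01, 0.1, 1, 10 and 100 µM for 48 h at 37 °C. Cells were fixed in situ with cold TCA (final 10%) and stained with 0.4% SRB. A515 was read, and percent growth was calculated against time-zero and control plates.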

NCI-H322M [1] = test: Cytotoxicity against human NCI-H322M cells assessed as cell growth at 10 '-5 M after 48 hrs by sulforhodamine B assay; conditions: read-out: Activity
SNB-75 [2] = test: Cytotoxicity against human SNB75 cells assessed as cell growth at 10 '-5 M after 48 hrs by sulforhodamine B assay; conditions: SNB-75, 48 h, read-out: Activity
OVCAR-5 = test: Cytotoxicity against human OVCAR5 cells assessed as cell growth at 0.01 uM after 48 hrs by sulforhodamine B assay; conditions: OVCAR-5, 48 h, read-out: Activity
HCC 2998 = test: Cytotoxicity against human HCC2998 cells assessed as cell growth at 10 uM after 48 hrs by sulforhodamine B assay; conditions: HCC 2998, 48 h, read-out: Activity
Outline: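 Five-dose NCI panel run at 0.01, 0.1, 1, 10 and 100 µM. Cells were in RPMI 1640 with 5% FBS and 2 mM L-glutamine, seeded at 5000–40,000 cells/well and pre-incubated 24 h. Drug was diluted from a DMSO stock into medium with 50 µg/ml gentamicin. Exposure was 48 h at 37 °C, 5% CO2. Cells were fixed with cold TCA and stained with 0.4% SRB, read at 515 nm. Percent growth came from time-zero, control and test absorbances.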

HCT-15 = test: Growth inhibition of human HCT15 cells after 48 hrs by sulforhodamine B assay; conditions: HCT-15, 48 h
Outline: (§2)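 Adherent NCI-60 lines were grown in RPMI 1640 with 5% FBS and 2 mM L-glutamine, plated at 5000–40,000 cells/well and preincubated 24 h. They were then exposed to five concentrations (0.01–100 µM, from a DMSO stock) for 48 h at 37 °C, 5% CO2. Cells were fixed with cold TCA (10% final, 60 min, 4 °C) and stained with 0.4% SRB. Dye was solubilized in 10 mM Tris base and A515 read. GI50 was derived from time-zero, control and treated absorbances.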

NCI/ADR-RES = test: Cytotoxicity against human NCI/ADR-RES cells assessed as cell growth at 100 uM after 48 hrs by sulforhodamine B assay; conditions: read-out: Activity
A498 [3] = test: Cytotoxicity against human A498 cells assessed as cell growth at 0.01 uM after 48 hrs by sulforhodamine B assay; conditions: A498, 48 h, read-out: Activity; outline: as §1
T47D = test: Cytotoxicity against human T47D cells assessed as cell growth at 10 '-5 M after 48 hrs by sulforhodamine B assay; conditions: read-out: Activity
SNB-75 [4] = test: Cytotoxicity against human SNB75 cells assessed as cell growth at 0.1 uM after 48 hrs by sulforhodamine B assay; conditions: SNB-75, 48 h, read-out: Activity
SK-OV-3 = test: Cytotoxicity against human SKOV3 cells assessed as cell growth at 10 '-5 M after 48 hrs by sulforhodamine B assay; conditions: SK-OV-3, 48 h, read-out: Activity
SW-620 = test: Cytotoxicity against human SW620 cells assessed as cell growth at 0.01 uM after 48 hrs by sulforhodamine B assay; conditions: SW-620, 48 h, read-out: Activity
SN12C = test: Cytotoxicity against human SN12C cells assessed as cell growth at 100 uM after 48 hrs by sulforhodamine B assay; conditions: read-out: Activity
MDA-MB-231 = test: Cytotoxicity against human MDA-MB-231 cells assessed as cell growth at 1 uM after 48 hrs by sulforhodamine B assay; conditions: MDA-MB-231, 48 h, read-out: Activity
OVCAR-4 = test: Cytotoxicity against human OVCAR4 cells assessed as cell growth at 1 uM after 48 hrs by sulforhodamine B assay; conditions: OVCAR-4, 48 h, read-out: Activity
SF-539 = test: Growth inhibition of human SF539 cells after 48 hrs by sulforhodamine B assay; conditions: SF-539, 48 h; outline: as §2
OVCAR-3 = test: Cytotoxicity against human OVCAR3 cells assessed as cell growth at 0.1 uM after 48 hrs by sulforhodamine B assay; conditions: OVCAR-3, 48 h, read-out: Activity
TK-10 = test: Cytotoxicity against human TK10 cells assessed as cell growth at 10 uM after 48 hrs by sulforhodamine B assay; conditions: TK-10, 48 h, read-out: Activity
SK-MEL-5 = test: Cytotoxicity against human SK-MEL-5 cells assessed as cell growth at 10 '-5 M after 48 hrs by sulforhodamine B assay; conditions: SK-MEL-5, 48 h, read-out: Activity
PC-3 = test: Cytotoxicity against human PC3 cells assessed as cell growth at 1 uM after 48 hrs by sulforhodamine B assay; conditions: PC-3, 48 h, read-out: Activity
LOX IMVI = test: Cytotoxicity against human LOXIMVI cells assessed as cell growth at 10 '-5 M after 48 hrs by sulforhodamine B assay; conditions: read-out: Activity
A498 [5] = test: Cytotoxicity against human A498 cells assessed as cell growth at 10 '-5 M after 48 hrs by sulforhodamine B assay; conditions: A498, 48 h, read-out: Activity
Outline: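 Primary NCI-60 single-dose screen at 10 µM. Cells were grown in RPMI 1640 with 5% FBS and 2 mM L-glutamine and plated 24 h before drug addition. Compound was solubilized in DMSO, then exposed for 48 h at 37 °C under 5% CO2. Cells were TCA-fixed and stained with SRB, and absorbance was read at 515 nm. Growth was expressed relative to time-zero and untreated controls.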

UACC-62 = test: Cytotoxicity against human UACC62 cells assessed as cell growth at 1 uM after 48 hrs by sulforhodamine B assay; conditions: UACC-62, 48 h, read-out: Activity
786-0 = test: Growth inhibition of human 786-0 cells after 48 hrs by sulforhodamine B assay; conditions: 786-0, 48 h; for CC50: read-out: LC50 (the source's name)
Outline: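 Cells were in RPMI 1640 with 5% FBS and pre-incubated 24 h. Read-out was TCA fixation, SRB staining and absorbance at 515 nm. GI50 was the concentration where [(Ti−Tz)/(C−Tz)]×100 = 50, taken from log concentration vs % growth curves. It is given as ">" the top concentration when not reached.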

A498 [6] = test: Cytotoxicity against human A498 cells assessed as cell growth at 100 uM after 48 hrs by sulforhodamine B assay; conditions: A498, 48 h, read-out: Activity; outline: as §1
ACHN = test: Cytotoxicity against human ACHN cells assessed as cell growth at 10 uM after 48 hrs by sulforhodamine B assay; conditions: read-out: Activity; outline: as §1
NCI-H322M [7] = test: Cytotoxicity against human NCI-H322M cells assessed as cell growth at 1 uM after 48 hrs by sulforhodamine B assay; conditions: read-out: Activity

| Structure (SMILES) | growth at 100 µM (CAKI-1) | growth at 10 µM (NCI-H322M [1]) | growth at 10 µM (SNB-75 [2]) | growth at 0.01 µM (OVCAR-5) | growth at 10 µM (HCC 2998) | GI50 (HCT-15) | LC50 (HCT-15) | TGI (HCT-15) | growth at 100 µM (NCI/ADR-RES) | growth at 0.01 µM (A498 [3]) | growth at 10 µM (T47D) | growth at 0.1 µM (SNB-75 [4]) | growth at 10 µM (SK-OV-3) | growth at 0.01 µM (SW-620) | growth at 100 µM (SN12C) | growth at 1 µM (MDA-MB-231) | growth at 1 µM (OVCAR-4) | GI50 (SF-539) | LC50 (SF-539) | TGI (SF-539) | other results |
| --- | --- | --- | --- | --- | --- | --- | --- | --- | --- | --- | --- | --- | --- | --- | --- | --- | --- | --- | --- | --- | --- |
| Cc1ccc2nc(Nc3c(C)cccc3C)sc2c1 | 42% | 71% | -15.5% | 93% | 53% | 0.92 µM | > 100 µM | > 100 µM | 46% | 75% | 45.8% | 61% | 47.1% | 97% | 52% | 37% | 71% | 66.8 µM | > 100 µM | > 100 µM | growth at 0.1 µM (OVCAR-3): 108%; growth at 10 µM (TK-10): 71%; growth at 10 µM (SK-MEL-5): 26.8%; growth at 1 µM (PC-3): 68%; growth at 10 µM (LOX IMVI): 24.7%; growth at 10 µM (A498 [5]): 38%; growth at 1 µM (UACC-62): 52%; GI50 (786-0): > 100 µM; TGI (786-0): > 100 µM; CC50 (786-0): > 100 µM; growth at 100 µM (A498 [6]): 60%; growth at 10 µM (ACHN): 59%; growth at 1 µM (NCI-H322M [7]): 91% |
| Clc1cccc(Cl)c1Nc1nc2cccc(Cl)c2s1 | -75% | 9.8% | -26.9% | 102% | -88% | 1.16 µM | 5.69 µM | 2.57 µM | -55% | 85% | -4.9% | 85% | 6.87% | 97% | -84% | 17% | 44% | 1.48 µM | 6.4 µM | 3.08 µM | growth at 0.1 µM (OVCAR-3): 97%; growth at 10 µM (TK-10): -86%; growth at 10 µM (SK-MEL-5): -71.3%; growth at 1 µM (PC-3): 38%; growth at 10 µM (LOX IMVI): -88.3%; growth at 10 µM (A498 [5]): -53.6%; growth at 1 µM (UACC-62): 51%; GI50 (786-0): 1.03 µM; TGI (786-0): 2.28 µM; CC50 (786-0): 5.03 µM; growth at 100 µM (A498 [6]): -92%; growth at 10 µM (ACHN): -99%; growth at 1 µM (NCI-H322M [7]): 76% |
